The species named for assay [1] is Mus musculus. As to the kind of experiment: Stimulation of prostanoid receptor-mediated cAMP accumulation in Charles River CD-1 mouse ovary at 25 ug/ml after 30 mins relative to control. It is filed as tissue-based. To be noted: Female gonad. The procedure, abridged:
(§1)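 Mouse ovaries incubated 1 h at 37 °C with shaking to build an intracellular ATP-14C pool. Then 0.2 ml 0.05 M theophylline in 0.15 M NaCl and test compound in Me2SO were added, followed by 30 min at 37 °C. Stopped with 10% trichloroacetic acid and homogenized. cAMP-14C was isolated from the supernatant ending with paper chromatography. Result is fold increase, treated over untreated ovaries.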

The species entered for assay [2] is Mus musculus. As to the kind of experiment: Stimulation of prostanoid receptor-mediated cAMP accumulation in Charles River CD-1 mouse ovary at 100 ug/ml after 30 mins relative to control. It is filed as tissue-based. To be noted: Female gonad. The procedure, abridged:
as §1
A general note: cAMP levels reflect the balance of adenylyl cyclase and phosphodiesterase activity.

The species named for assay [3] is Mus musculus. As to the kind of experiment: Stimulation of prostanoid receptor-mediated cAMP accumulation in Charles River CD-1 mouse ovary at 10 ug/ml after 30 mins relative to control. It is filed as tissue-based. The note with it: Female gonad. The procedure, abridged: as §1
For assay [4], the species on record is Mus musculus. As to the kind of experiment: Stimulation of prostanoid receptor-mediated cAMP accumulation in Charles River CD-1 mouse ovary at 1 ug/ml after 30 mins relative to control. The note with it: Female gonad. It counts as tissue-based. In a few lines:
as §1

The species entered for assay [5] is Mus musculus. As to the kind of experiment: Stimulation of prostanoid receptor-mediated cAMP accumulation in Charles River CD-1 mouse ovary at 0.1 ug/ml after 30 mins relative to control. It is filed as tissue-based. The note with it: Female gonad. In a few lines:
as §1

Assay [6] is filed under the species Mus musculus. The assay is described as follows: Stimulation of prostanoid receptor-mediated cAMP accumulation in Charles River CD-1 mouse ovary at 0.05 ug/ml after 30 mins relative to control. It counts as tissue-based. The note with it: Female gonad. In a few lines: as §1
A further assay has as its system Canis familiaris. The assay is described as follows: Increase in renal blood flow in anesthetized dog at 0.25 mg/kg/min infused into thoracic aorta (reference value: 188 ml/min). It counts as functional, Canis lupus familiaris.

Among the data in ChEMBL document CHEMBL3272077, “11,12-Secoprostaglandins. 2. N-acyl-N-alkyl-7-aminoheptanoic acids” (1977) are fold change (FC) and Activity values, retold here.

As to `CCCCCCCCC(C)N(CCCCCCC(=O)O)C(N)=O` (stereo not drawn), the values for the fold change (FC) in the assay listed under Mus musculus [1], in the assay listed under Mus musculus [2] and in the assay filed under Mus musculus [3] were 16, 17 and 9, respectively.
On the same counts, the results for `CCCCCC(O)/C=C/CN(CCCCCCC(=O)O)C(N)=O` (stereo not drawn) are 19, 26 and 14.
For `CCCCCC(O)CCCN(C#N)CCCCCCC(=O)O` (stereo not drawn), the figures for the fold change (FC) in the assay listed under Mus musculus [1], in the assay listed under Mus musculus [2] and in the assay listed under Mus musculus [3] were 18, 31 and 4, respectively.
For the compound `CCCCCC(O)CCCN(CCCCCCC(=O)O)C(C)=O` (stereo not drawn), the results for the fold change (FC) in the assay listed under Mus musculus [1], in the assay filed under Mus musculus [2] and in the assay filed under Mus musculus [3] were 17, 17 and 10, respectively.
For `CCCCCC(O)CCCC(CCCCCCC(=O)O)C(C)=O` (stereo not drawn), the fold change (FC) was 14 in the assay listed under Mus musculus [1], 2 in the assay filed under Mus musculus [4], 23 in the assay filed under Mus musculus [2] and 11 in the assay filed under Mus musculus [3].
Regarding `CCCCC[C@H](O)CC[C@H]1CCC(=O)[C@@H]1CCCCCCC(=O)O`, the values for the fold change (FC) in the assay listed under Mus musculus [1], in the assay filed under Mus musculus [4] and in the assay listed under Mus musculus [3] were 26, 10 and 25, respectively.
As for `C=CC(=O)N(CCCCCCCCC)CCCCCCC(=O)O`, the figures for the fold change (FC) in the assay filed under Mus musculus [1], in the assay listed under Mus musculus [2] and in the assay listed under Mus musculus [3] were 7, 11 and 2, respectively.
For the compound `CCCCCC(C)(O)CCCN(CCCCCCC(=O)O)C(N)=O` (stereo not drawn), the fold change (FC) in the assay listed under Mus musculus [1] worked out at 8; in the assay listed under Mus musculus [2], 22; in the assay listed under Mus musculus [3], 3.
As to `CCCCCCCCC(c1ccccc1)N(CCCCCCC(=O)O)C(C)=O` (stereo not drawn), the fold change (FC) in the assay listed under Mus musculus [1] and in the assay filed under Mus musculus [2] was 1 throughout.
As to `CCCCC[C@H](O)/C=C/[C@H]1[C@H](O)CC(=O)[C@@H]1CCCCCCC(=O)O`, the fold change (FC) in the assay filed under Mus musculus [5] is 25; in the assay filed under Mus musculus [4], 54; in the assay listed under Mus musculus [6], 29.
Consider `CCCCCCCCC(C)N(CCCCCCC(=O)O)C(C)=O` (stereo not drawn), for which the fold change (FC) in the assay listed under Mus musculus [1] was determined as 3; in the assay listed under Mus musculus [2], 4.
With `CCCCCC(O)CCCN(CCCCCCC(=O)[O-])C(N)=O.[Na+]` (stereo not drawn), the fold change (FC) in the assay filed under Mus musculus [1] worked out at 43; in the assay listed under Mus musculus [4], 2; in the assay listed under Mus musculus [2], 40; in the assay listed under Mus musculus [3] it was 23. Besides, the Activity with Canis familiaris came to 258 mL/min.
For `CCCCCC(O)CCCN(CCCCCCC(=O)O)C(N)=S` (stereo not drawn), the fold change (FC) was determined as 16 in the assay filed under Mus musculus [1], 26 in the assay filed under Mus musculus [2] and 4 in the assay listed under Mus musculus [3].
The corresponding values for `CCCCCCCCCN(CCCCCCC(=O)O)C(N)=O` are 16, 25 and 15.
